According to ChEMBL document CHEMBL1649139, “A novel gene, erm(41), confers inducible macrolide resistance to clinical isolates of Mycobacterium abscessus but is absent from Mycobacterium chelonae” (2009):
Values after ≈ are worked out from the molar mass of the structure shown. Numbered stars: 1 amine (or outer) side, 2 acyl side, 3 side chain; on linkers, the order of the positions; unused ones are H or OH. Bridge positions count the residues as written; N and C are the ends. Square brackets hold non-standard residues; d marks the D form. Peptide text beside a SMILES is read from it. * marks the point of attachment. X1 = O=C1C[C@@H](C(=O)[*:2])N([*:1])C[C@H]1CS[C@@H]1CN2CCC1CC2; NMePhe(4-NMe2) = CN[C@@H](Cc1ccc(N(C)C)cc1)C(=O)O; Picolinoyl(3-OH) = O=C(c1ncccc1O)*; Phg = N[C@H](C(=O)O)c1ccccc1; dAbu = CC[C@@H](N)C(=O)O

Tests used:
Format in all cases: functional
[1] = system: Mycobacteroides abscessus; experiment: Antimicrobial activity against Mycobacterium abscessus isolate MC879 on day 4 by broth microdilution method; details: isolate MC879, 96 h
[2] = system: Mycobacteroides abscessus; experiment: Antimicrobial activity against Mycobacterium abscessus isolate MC958 on day 4 by broth microdilution method; details: isolate MC958, 96 h
[3] = system: Mycobacteroides abscessus; experiment: Antimicrobial activity against Mycobacterium abscessus isolate MC1028 on day 4 by broth microdilution method; details: isolate MC1028, 96 h
[4] = system: Mycolicibacterium smegmatis; experiment: Antimicrobial activity against Mycobacterium smegmatis transformed with erm allele Mycobacterium abscessus isolate MC879 by broth microdilution method
[5] = system: Mycolicibacterium smegmatis; experiment: Antimicrobial activity against Mycobacterium smegmatis transformed with erm allele Mycobacterium abscessus isolate MC958 by broth microdilution method
[6] = system: Mycolicibacterium smegmatis; experiment: Antimicrobial activity against Mycobacterium smegmatis transformed with erm allele Mycobacterium abscessus isolate MC719 by broth microdilution method
[7] = system: Mycolicibacterium smegmatis; experiment: Antimicrobial activity against Mycobacterium smegmatis transformed with erm allele Mycobacterium abscessus isolate MC720 by broth microdilution method
[8] = system: Mycolicibacterium smegmatis; experiment: Antimicrobial activity against Mycobacterium smegmatis transformed with erm allele Mycobacterium abscessus isolate MC879 preincubated with 2 ug/ml erythromycin for 20 to 24 hrs by broth microdilution method
[9] = system: Mycolicibacterium smegmatis; experiment: Antimicrobial activity against Mycobacterium smegmatis transformed with erm allele Mycobacterium abscessus isolate MC958 preincubated with 2 ug/ml erythromycin for 20 to 24 hrs by broth microdilution method
[10] = system: Mycolicibacterium smegmatis; experiment: Antimicrobial activity against Mycobacterium smegmatis transformed with erm allele Mycobacterium abscessus isolate MC719 preincubated with 2 ug/ml erythromycin for 20 to 24 hrs by broth microdilution method
[11] = system: Mycolicibacterium smegmatis; experiment: Antimicrobial activity against Mycobacterium smegmatis transformed with erm allele Mycobacterium abscessus isolate MC720 preincubated with 2 ug/ml erythromycin for 20 to 24 hrs by broth microdilution method
[12] = system: Mycolicibacterium smegmatis; experiment: Antimicrobial activity against Mycobacterium smegmatis transformed with erm allele Mycobacterium abscessus isolate MAB30 by broth microdilution method
[13] = system: Mycolicibacterium smegmatis; experiment: Antimicrobial activity against Mycobacterium smegmatis transformed with erm allele Mycobacterium abscessus isolate MC1028 by broth microdilution method
[14] = system: Mycolicibacterium smegmatis; experiment: Antimicrobial activity against Mycobacterium smegmatis transformed with erm allele Mycobacterium abscessus isolate MC1082 by broth microdilution method
[15] = system: Mycolicibacterium smegmatis; experiment: Antimicrobial activity against Mycobacterium smegmatis transformed with erm allele Mycobacterium abscessus isolate MAB30 preincubated with 2 ug/ml erythromycin for 20 to 24 hrs by broth microdilution method
[16] = system: Mycolicibacterium smegmatis; experiment: Antimicrobial activity against Mycobacterium smegmatis transformed with erm allele Mycobacterium abscessus isolate MC1028 preincubated with 2 ug/ml erythromycin for 20 to 24 hrs by broth microdilution method
[17] = system: Mycolicibacterium smegmatis; experiment: Antimicrobial activity against Mycobacterium smegmatis transformed with erm allele Mycobacterium abscessus isolate MC1082 preincubated with 2 ug/ml erythromycin for 20 to 24 hrs by broth microdilution method
[18] = system: Mycobacteroides abscessus; experiment: Antimicrobial activity against Mycobacterium abscessus isolate MC879 at day 7 by broth microdilution method; details: isolate MC879, 168 h
Procedure, shortened: (§1)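 Clarithromycin MIC by broth microdilution following CLSI guidelines. Organisms were preincubated […], for 3 days before the assay. This allowed at least two generations, judged by the rise in turbidity. The MIC was read at the stated day, with incubation extended from day 3 to as long as 14 days.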

[19] = system: Mycobacteroides abscessus; experiment: Antimicrobial activity against Mycobacterium abscessus isolate MC958 at day 7 by broth microdilution method; details: isolate MC958, 168 h; procedure, shortened: as §1
[20] = system: Mycobacteroides abscessus; experiment: Antimicrobial activity against Mycobacterium abscessus isolate MC1028 at day 7 by broth microdilution method; details: isolate MC1028, 168 h
Procedure, shortened: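 Clarithromycin MIC by CLSI-conforming broth microdilution. Before testing, cultures were preincubated for 3 days, either in medium alone or in clarithromycin or erythromycin (tested range 0.01–1 μg/ml). Preincubation ran for at least two generations, judged by turbidity increase. Plates were read on day 3 and on extended incubation at days 5 to 14.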

[21] = system: Mycobacteroides abscessus; experiment: Antimicrobial activity against Mycobacterium abscessus isolate MC879 at day 5 preincubated with 0.1 ug/ml for 3 days by broth microdilution method
Procedure, shortened: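 To test inducible resistance, cultures were preincubated for 3 days in clarithromycin or erythromycin, within 0.01–1 μg/ml. The period was set so cultures passed at least two generations, judged by turbidity increase. Clarithromycin MIC was then determined by CLSI-conforming broth microdilution and read on the stated day, from day 3 up to 14.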

[22] = system: Mycolicibacterium smegmatis; experiment: Antimicrobial activity against Mycobacterium smegmatis transformed with erm allele Mycobacterium abscessus isolate MC879-2 by broth microdilution method
[23] = system: Mycolicibacterium smegmatis; experiment: Antimicrobial activity against Mycobacterium smegmatis transformed with erm allele Mycobacterium abscessus isolate MC879-2 preincubated with 2 ug/ml erythromycin for 20 to 24 hrs by broth microdilution method

SMILES | MIC [1] [µg/mL] | MIC [3] [µg/mL] | MIC [4] [µg/mL] | MIC [5] [µg/mL] | MIC [6] [µg/mL] | MIC [7] [µg/mL] | MIC [8] [µg/mL] | MIC [9] [µg/mL] | MIC [10] [µg/mL] | MIC [11] [µg/mL] | MIC [12] [µg/mL] | MIC [13] [µg/mL] | MIC [14] [µg/mL] | MIC [15] [µg/mL] | MIC [16] [µg/mL] | MIC [17] [µg/mL] | MIC [18] [µg/mL] | MIC [19] [µg/mL] | MIC [20] [µg/mL] | MIC [21] [µg/mL] | other results
CC[C@H]1OC(=O)[C@H](C)C(=O)[C@H](C)[C@@H](O[C@@H]2O[C@H](C)C[C@H](N(C)C)[C@H]2O)[C@](C)(OC)C[C@@H](C)C(=O)[C@H](C)[C@H]2N(CCCCn3cnc(-c4cccnc4)c3)C(=O)O[C@]12C [TELITHROMYCIN] | 32 (≈ 39.4 µM) | 32 (≈ 39.4 µM) | 8 (≈ 9.85 µM) | 8 (≈ 9.85 µM) | 8 (≈ 9.85 µM) | 8 (≈ 9.85 µM) | > 128 | > 128 | > 128 | > 128 | 4 (≈ 4.93 µM) | 4 (≈ 4.93 µM) | 4 (≈ 4.93 µM) | 4 | 4 | 4 | > 128 | > 128 | > 128 |  | MIC [2]: 32 µg/mL (≈ 39.4 µM)
CCC[C@@H]1C[C@@H](C(=O)N[C@@H]([C@H]2O[C@H](SC)[C@H](O)[C@@H](O)[C@H]2O)[C@H](C)Cl)N(C)C1 [CLINDAMYCIN] | 64 (≈ 151 µM) | 64 (≈ 151 µM) | 64 (≈ 151 µM) | 64 (≈ 151 µM) | 64 (≈ 151 µM) | 64 (≈ 151 µM) | > 512 | > 512 | > 512 | > 512 | 32 (≈ 75.3 µM) | 32 (≈ 75.3 µM) | 32 (≈ 75.3 µM) | 32 | 32 | 32 | > 256 | > 256 | > 256 | 64 (≈ 151 µM) | 
CC[C@H]1OC(=O)[C@H](C)[C@@H](O[C@H]2C[C@@](C)(OC)[C@@H](O)[C@H](C)O2)[C@H](C)[C@@H](O[C@@H]2O[C@H](C)C[C@H](N(C)C)[C@H]2O)[C@](C)(O)C[C@@H](C)C(=O)[C@H](C)[C@@H](O)[C@]1(C)O [ERYTHROMYCIN] |  |  | 32 (≈ 43.6 µM) | 32 (≈ 43.6 µM) | 32 (≈ 43.6 µM) | 32 (≈ 43.6 µM) | > 128 | > 128 | > 128 | > 128 | 4 (≈ 5.45 µM) | 4 (≈ 5.45 µM) | 4 (≈ 5.45 µM) | 4 | 4 | 4 |  |  |  |  | MIC [22]: 32 µg/mL (≈ 43.6 µM); MIC [23]: > 128 µg/mL
CC[C@H]1NC(=O)[C@@H](NC(=O)c2ncccc2O)[C@@H](C)OC(=O)[C@H](c2ccccc2)NC(=O)[C@@H]2CC(=O)[C@H](CS[C@@H]3CN4CCC3CC4)CN2C(=O)[C@H](Cc2ccc(N(C)C)cc2)N(C)C(=O)[C@@H]2CCCN2C1=O [QUINUPRISTIN] ({Picolinoyl(3-OH)}-T[dAbu]P[NMePhe(4-NMe2)][X1][Phg]; ester 1-C) | 64 (≈ 62.6 µM) | 64 (≈ 62.6 µM) | 128 (≈ 125 µM) | 128 (≈ 125 µM) | 128 (≈ 125 µM) | 128 (≈ 125 µM) | 128 | 128 | 128 | 128 | 128 (≈ 125 µM) | 128 (≈ 125 µM) | 128 (≈ 125 µM) | 128 | 128 | 128 | > 256 | > 256 | > 256 | 64 (≈ 62.6 µM) | 
